This is a sample that favours compounds with a hit; in the whole collection about 1.8% have one here.
DNMT1 inh: blocks human DNA methyltransferase DNMT1. P26358. DNMT1 molecular beacon, Hinp1I cleavage, fluorescence. inhibition (reported as % activation of signal), % at 10 µM. actives 0.83% (n = 360,000). AID 588458; in the data active = inhibition above about 50%
LMPTP block: blocks human LMPTP phosphatase; recombinant LMPTP-A, OMFP fluorogenic substrate, fluorescence intensity; inhibition, % at 20 µM; actives 0.22% (n = 360,000); AID 651560;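 active = compounds that cut the enzyme signal by at least half of the control window in the single-dose screen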;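 note: plate controls were DMSO wells with enzyme plus substrate for no effect and substrate without enzyme for full effect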
Target sequence (P24666 whole entry, looked up): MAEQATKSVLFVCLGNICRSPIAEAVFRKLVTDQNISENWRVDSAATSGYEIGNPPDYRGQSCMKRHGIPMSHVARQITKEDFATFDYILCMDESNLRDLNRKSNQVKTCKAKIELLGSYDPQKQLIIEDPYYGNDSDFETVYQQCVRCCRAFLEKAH
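Test system: LMPTP-A, protein tyrosine phosphatase of low molecular weight; Input: 0.625 nM enzyme; Incubation: 50 min dark incubation at room temperature; Signal: endpoint fluorescence intensity from OMFP dephosphorylation; Read-out basis: % inhibition versus control wells.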
STEP block: STEP (human) phosphatase inhibition; actives 0.25% (n = 360,000); P54829; inhibition, % at 20 µM; AID 588621; recombinant STEP, OMFP fluorogenic substrate, fluorescence;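 active = inhibition at 20 µM, scaled per plate between control wells, above about 37%, limit read from the data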;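 note: 0% = DMSO with enzyme and substrate and 100% = substrate only without enzyme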
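Material: STEP (striatal-enriched tyrosine phosphatase) enzyme, cell-free | Medium: 50 mM Bis-Tris pH 6.0 with 2.5 mM DTT and 0.005% Tween 20 | Read-out: Percent inhibition scaled to no-enzyme and uninhibited-enzyme controls, plate-pattern corrected | Signal: Fluorescence read at 480 nm ex / 540 nm em | Times: 20 min reaction, room temperature, in the dark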
HKDC1 inh: blocks human hexokinase HKDC1 activity; recombinant HKDC1, G6PDH/diaphorase resazurin coupled fluorescence; AID 493160; inhibition, % at 20 µM; Q2TB90; actives 0.16% (n = 340,000);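 active = inhibition above about 35% when tested at 20 µM, limit read from the data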;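 note: plate controls were DMSO wells with enzyme for no effect and DMSO wells lacking enzyme for full effect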
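Material – in-house recombinant HK5 (HKDC1) enzyme · Quantity – HKDC1 at 5 µg/mL · Buffer or medium – pH 8.0 Tris buffer with 10 mM MgCl2 · Reagent – glucose with 1 mM ATP · Dosing – single 20 µM dose · Times – reaction time 90 min, room temperature, protected from light · Technique – resorufin fluorescence at 613 nm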
Scp-1 inhibitor: inhibitors of human Scp-1 phosphatase; actives 0.88% (n = 340,000); inhibition, % at 20 µM; Recombinant Scp1, phosphopeptide, malachite green phosphate absorbance;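 active = inhibition above about 50% at 20 µM, limit read from the data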;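 note: plate controls were DMSO wells with enzyme for no effect and wells lacking enzyme for full effect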
Target sequence (Q9GZU7 76-261 limits assumed): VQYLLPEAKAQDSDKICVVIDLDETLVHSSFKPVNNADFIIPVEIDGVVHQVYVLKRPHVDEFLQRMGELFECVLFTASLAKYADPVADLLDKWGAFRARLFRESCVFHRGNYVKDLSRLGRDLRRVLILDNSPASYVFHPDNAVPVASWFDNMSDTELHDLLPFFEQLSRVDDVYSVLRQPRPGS
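Test system – truncated SCP-1 phosphatase (76-261aa) · Reagent – Phosphorylated 17-residue peptide substrate · Incubation – 45 min room-temperature reaction, 5 min colour, 30 min stabiliser · Detection – colorimetric phosphate reagent with accelerator and stabiliser, absorbance at 630 nm · Measure – % inhibition at 20 µM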
SUMO1 PPI mod: SUMO1-SIM interaction modulation. P63165. SUMO1 binding to a labelled peptide, TR-FRET, 1 h. inhibition, % at 20 µM. actives 0.33% (n = 360,000); in the data active = inhibition above about 37%
Target sequence (P63165 whole entry, looked up): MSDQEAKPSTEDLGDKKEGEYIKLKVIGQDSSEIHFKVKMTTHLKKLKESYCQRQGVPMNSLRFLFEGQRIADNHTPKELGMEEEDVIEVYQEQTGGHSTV
DNMT1 interf DR: beacon fluorescence artifact, dose response counter-screen. shares compounds with DNMT1 inh. molecular beacon fluorescence, spectral interference counter-screen. IC50, µM. 200 tested, under 10 active. AID 602382; call rule not given here
DNMT1 inh conf: confirmation of human DNMT1 inhibitors. actives 8% (n = 2,300). inhibition, % at 10 µM. shares compounds with DNMT1 inh. AID 602385. DNMT1 molecular beacon HinP1I cleavage, fluorescence;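 active = average inhibition of at least 30% in the single-concentration confirmation test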
DNMT1 interf: beacon fluorescence artifact counter-screen. shares compounds with DNMT1 inh. DNMT1 molecular beacon spectral interference counterscreen, fluorescence 485/520. activation (fluorescence interference), % at 10 µM. actives 1% (n = 2,300). AID 602387;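 active = activation of at least 30% at 10 µM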;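 note: DNMT1 catalytic domain with a HinP1I cleavage step and a FAM/dabcyl DNA beacon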
Starred values were filed as active, the others as inactive; / = no result given.

SMILES | DNMT1 inh | LMPTP block | STEP block | HKDC1 inh | Scp-1 inhibitor | SUMO1 PPI mod | DNMT1 inh conf | DNMT1 interf | others
Cc1cccc(NC(=O)CNC(=O)CSc2ncccn2)c1C | 3 | 0 | -4 | -4 | -5 | 23 | / | /
COc1ccc(-n2nc(C(=O)Nc3ccc(OC)c(OC)c3)c3c4ccccc4n(C)c3c2=O)cc1 | 60* | 3 | 3 | 3 | -3 | -4 | 2 | 4
OCC[C@@H]1C[C@H](O)[C@@H](O)[C@@]2(OCCCc3cc(Cl)ccc32)O1 | 6 | -1 | 1 | / | / | 6 | / | /
COc1ccc(-n2nc(C(=O)NCC(=O)Nc3cccc(Cl)c3)c3ccccc3c2=O)cc1OC | 60* | 34 | 10 | 3 | 38 | -65 | -3 | -7
O=C(OCC(=O)N1CCCC1)c1ccccc1C(=O)c1ccccc1 | -3 | -1 | -2 | -3 | -10 | -2 | / | /
COc1ccc(Cc2nc3ccc(C(=O)NCCSC)cc3o2)cc1 | 55* | 0 | 1 | -3 | -7 | 2 | 1 | 5
CN(C)C(CNC(=O)C1CCN(S(=O)(=O)c2ccccc2)CC1)c1ccccc1 (stereo not drawn) | 88* | 2 | 20 | -3 | 12 | 2 | 5 | 7
O=C(C[C@H]1C[C@H](C(=O)N2CCCCC2)[C@@]2(CCc3ccccc3)c3[nH]c4ccc(Cl)cc4c3CCN2C1=O)NCCC1=CCCCC1 | 61* | 1 | 4 | -4 | 1 | 4 | 6 | 1
COc1ccc(NC(=O)c2ccccc2NC(=O)COc2ccccc2)cc1 | 55* | 0 | 0 | -5 | -2 | 3 | 2 | -4
Cc1noc(C)c1CCC(=O)NC1CCCN(Cc2ccc(CC(C)C)cc2)C1 (stereo not drawn) | 53* | 0 | -2 | 5 | -3 | 1 | 1 | 0
COCCn1c(SCC(=O)Nc2sc(C)c(C)c2C#N)nnc1-c1ccc(OC)cc1 | 2 | -1 | -3 | -6 | -9 | 0 | / | /
COc1cccc2cc(C(=O)N3CCN(C(=O)c4ccco4)CC3)c(=O)oc12 | 3 | -1 | -2 | -4 | -1 | 4 | / | /
COc1ccc2nc(C)cc(SCC(=O)Nc3c(C)cc(C)cc3C)c2c1 | 55* | 25 | 2 | -16 | -4 | -3 | 4 | -1
CC(=O)Nc1ccc(S(=O)(=O)N(C)CC(=O)OCC(=O)Nc2cccnc2Cl)cc1 | 2 | -2 | -4 | 1 | 4 | 18 | / | /
CC(=O)c1c(C)[nH]c(C(=O)COC(=O)c2ccc3c(=O)n4c(nc3c2)CCC4)c1C | -8 | 0 | 2 | 1 | -1 | 28 | / | /
O=C1c2ccccc2-c2onc3ccc(N4CCCC4)c1c23 | 25 | 19 | -58 | 19 | 7 | 9 | / | /
Cn1ncc(N=Cc2c(O)ccc3ccccc23)c1C(=O)Nc1cccc(Cl)c1 | 51* | 3 | 0 | 9 | -7 | -6 | 7 | 0
O=C(CCNC(=O)C1CCN(S(=O)(=O)c2ccccc2)CC1)NCc1ccccc1Cl | -2 | 0 | -1 | -3 | -6 | -6 | / | /
O=C1NC(=S)N/C1=C/c1cccn1-c1ccc([N+](=O)[O-])cc1 | 55* | 32 | -2 | -3 | 23 | -18 | 4 | -1
O=C(O)CN1C(=O)/C(=C\c2cc(Br)ccc2OCc2ccccc2F)SC1=S | 22 | 4 | 6 | 23 | 2 | 16 | / | /
O=C(COC(=O)c1ccc(Br)o1)Nc1ncc([N+](=O)[O-])s1 | 71* | 3 | 1 | 8 | 18 | 4 | 19 | -4
